Compound activity (PubChem)
p47phox inh: blocks human p47phox regulatory protein of NADPH oxidases | inhibition, % at 24.7 µM | p47phox/p22phox peptide binding, fluorescence polarization, 2 h | 0.53% of 220,000 active;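 also: 0% = p47phox with labelled peptide and 100% = labelled peptide alone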
Wee1 stabilizer: inhibitors of human Wee1 degradation; HeLa Luc-Wee1K328M stability, luciferase luminescence; 100% = proteasome inhibitor MG132 effect; 1.2% of 220,000 active; P30291; reporter increase, % at 5 µM; AID 1321;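 active = activation above the mean of all tested compounds plus 3 SD, set per screening run, cut at about 8.8% in these data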;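 also: cells exposed to compound for 20 h before luminescence read; 0% = DMSO alone and 100% = MG132 at 30 µM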
14-3-3 Bad inh: disrupts binding of bovine 14-3-3 zeta to phospho-Bad peptide; P63103; TR-FRET 14-3-3zeta/Dy647-pBad peptide displacement, 1 h; inhibition, % at 21.7 µM; 0.71% of 220,000 active; AID 781;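 active = inhibition above about 70%, limit read from the data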;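 also: 0% = full 14-3-3 plus peptide FRET controls and 100% = background without 14-3-3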
eIF4E 4G PPI: blocks eIF4E binding to eIF4G | 0.37% of 220,000 active | inhibition, % at 21.7 µM | TR-FRET eIF4E-eIF4GI(517-606) binding, 2 h;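 also: 0% = full FRET control wells and 100% = background wells lacking eIF4GI fragment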
RBBP9 inhibitor: human RBBP9 hydrolase inhibition | O75884 | recombinant RBBP9, FP-Rh probe fluorescence polarization | inhibition, % at 7.94 µM | 0.2% of 220,000 active;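 active = inhibition above the campaign mean of all tested compounds plus 3 SD, cut at about 14% in these data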;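 also: plate controls were DMSO wells with RBBP9 for no effect and wells lacking RBBP9 protein for full effect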
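Measured by: FP readout at 525/598 nm; material: recombinant human RBBP9; also added: Serine-hydrolase probe FP-Rh, 375 nM pre-mixing; medium: Tris buffer pH 8.0, NaCl, Pluronic; replication: one well per compound; doses: one concentration, 7.94 µM nominal, 0.794% DMSO; timing: preincubation 30 min plus labeling 45 min at 25 °C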
* hit, by the source's call; · = not tested or not shown; + = active, no number; [ ] = remark or other dose. An excerpt weighted towards active compounds, which were near 2.8% of everything screened.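 The calls were made as follows, unless noted: active = inhibition above about 30% (limit read from the data); inactive = the rest.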

SMILES	p47phox inh	Wee1 stabilizer	14-3-3 Bad inh	eIF4E 4G PPI	RBBP9 inhibitor
CC(C)CC(NC(N)=O)C(=O)NCCc1ccc(Cl)cc1 (stereo unspecified)	-2	11*	1	3	-7
CN(C)c1cccc(/C=C(\C#N)c2ccccc2)c1	-16	10.0*	-9	8	-4
CC(C)(C)c1ccc(C(=O)N2CCCC2)s1	-6	-2	-5	1	-6
COc1ccc2[nH]c(=O)c(CN(CCN3CCCC3)C(=O)Nc3ccccc3Cl)cc2c1	-13	·	-8	58*	·
CS(=O)(=O)N1CCN(c2ccc([N+](=O)[O-])c(NCc3ccc(Cl)cc3)c2)CC1	5	2	71*	4	-5
COc1ccc(Cl)cc1C(=O)Nc1cccc(-c2ccc3nncn3n2)c1	33*	-2	17	29	-5
Cc1ccc2c(C)nc(NC3=NCN(C(C)C)CN3)nc2c1	·	-1	·	·	0
Cc1ccc(C(O)c2nc3ccccc3n2C(C)C)cc1 (stereo unspecified)	71*	-1	7	-2	-5
Cc1cc(C)c(C#N)c(N2CCN(Cc3ccccc3)CC2)n1	3	0	-16	-2	-7
O=C(C1CCCN(Cc2ccccc2)C1)N1CCCCC1 (stereo unspecified)	-1	4	17	1	2
C=C(C(=O)c1ccccc1)C(CC(=O)c1ccccc1)c1ccccc1 (stereo unspecified)	-7	-1	-2	0	-3
CCOc1cc(CN2CCSCC2)ccc1O	2	3	74*	1	1
O=c1ccc(/C=C/c2ccccc2)nn1Cc1ccccc1Cl	-106	4	-9	-8	-5
CC1=C(C#N)C(=O)N(C2CCS(=O)(=O)C2)C(=O)/C1=C\c1ccco1 (stereo unspecified)	-11	4	77*	63*	7
CC(=O)c1ccc(C(C)(C)c2ccc(C(C)=O)s2)s1	9	9.3*	9	15	-6
COc1ccc(Oc2nccc(-c3ccc(F)cc3)c2C#N)cc1	5	12*	-6	1	5
COc1ccccc1/C=C/C(=O)c1cc(Br)ccc1OC(=O)c1ccco1	·	13*	·	·	-7
Cc1ccc(/C=C/C(=O)c2cc(Br)ccc2OC(=O)c2ccco2)cc1	-5	0	0	2	-9
Cc1ccc(-c2nc(-c3cccnc3)sc2CC(=O)O)cc1	-3	-1	-1	-6	-1
C/C=C/C(=O)Nc1cccc(C2=NOC3(C2)C[C@H](C(N)=O)N(C(=O)c2ccccc2C(=O)c2ccccc2)C3)c1 (stereo partly specified)	-13	·	-3	-5	·
Cc1nc2cc(C(=O)OCC(=O)Nc3cccc(Cl)c3)ccc2n1-c1ccccc1	-93	-3	-3	4	-12
CCc1ccc(/C=C2/Sc3ccccc3N(CC(=O)NCCCOC)C2=O)cc1	-1	0	2	-3	3
CCOC(=O)CCCc1sc(N)nc1-c1[nH]c(=O)[nH]c1C	-5	-2	80*	0	-4
CCOCCn1c(CN2CCN(C)CC2)nc2c1c(=O)n(C)c(=O)n2C	4	·	-4	90*	·
CCCn1c(=O)[nH]c(=O)c2c1nc(-c1ccc(OC(F)F)cc1)n2CCN1CCOCC1	-87	4	36	3	4
SMILES	p47phox inh	Wee1 stabilizer	14-3-3 Bad inh	eIF4E 4G PPI	RBBP9 inhibitor
O=c1[nH][nH]c2c(N=Cc3ccccc3O)ccc(F)c12	134*	4	70*	30	4
COc1ccc(Br)cc1CN1CCCC(C(=O)N2CCCCCC2)C1 (stereo unspecified)	4	0	21	0	4
O=C1NCCCC2c3cc(O)c4ccccc4c3OC12N1CCCCC1 (stereo unspecified)	30*	-3	-11	13	-4
CCN1CCN(CCc2nc3cc([N+](=O)[O-])ccc3n2C)CC1	-7	9.3*	-8	-5	-11
Clc1ccc(-c2cn3c(n2)-c2ccccc2C3)cc1Cl	-9	4	1	-3	-3
COc1cccc(/C=c2/s/c(=C(\C#N)C(=O)N3CCOCC3)n(-c3ccccc3)c2=O)c1	12	2	76*[fluorescence artefact?]	-34	-4
CCc1nc2oc3ccccc3c(=O)c2c(=O)n1-c1ccc(C)cc1	-49	3	38	23	-10
O=C(CSc1nnc2ccccn12)Nc1ccc2c(c1)OCCO2	-8	0	4	1	-10
Cc1c(Cl)cccc1NC(=S)NCC(c1cccnc1)N(C)C (stereo unspecified)	-3	1	-17	-1	-9
O=c1cc(-c2ccc([N+](=O)[O-])cc2)nc2cc(-c3ccc(Cl)cc3)[nH]n12	23	-1	89*[fluorescence artefact?]	1	4
O=C(CSc1nc2ccccc2c(=O)n1-c1ccccc1)N1CCc2ccccc21	50*	0	31	0	-2
c1ccc(Nc2nc(-c3cccnc3)cs2)nc1	-7	0	13	11	-2
Nc1nn(-c2ccccc2)c(N)c1N=Nc1cccc(F)c1	-9	9	0	4	-5
COc1cccc(N2CCN(C(=S)Nc3cc(C)cc(C)c3)CC2)c1	·	3	-1	-2	0
COc1ccc(NC(=O)CCn2nc(C)cc2C)cc1	56*	0	-13	-2	6
[N-]=[N+]=CC(=O)CCCN1C(=O)c2ccccc2C1=O	12	-2	-25	-1	-6
CCN1CCN(C(=O)/C=C/c2ccccc2[N+](=O)[O-])CC1	3	-2	0	4	-1
c1ccc(CN=C2NN=C(c3cc4ccccc4o3)CS2)cc1	-30	0	-4	22	-7
COc1ccc(C(=O)OCC[N+]2(C)CCOCC2)cc1	3	2	41	31*	-12
COc1ccc(Oc2nccc(-c3ccccc3)c2C#N)cc1	-8	-4	1	3	-8
CC(CCCC(C)(C)O)NC(=O)c1ccc(OC2CCN(C(=O)C3CC3)CC2)cc1 (stereo unspecified)	1	8.9*	4	-3	-13
COc1cc(C2N=C(c3ccccc3)NO2)cc(Br)c1O (stereo unspecified)	+	4	-3	-3	-7
Cn1c(N)c(C#N)c2c(c1=S)CSC(C)(C)C2	4	-2	4	0	-3
O=C(Nc1nc(-c2ccccn2)cs1)c1ccc(Cl)s1	-22	10.0*	2	5	2
Nc1nccc(-c2cc(-c3ccc(Cl)cc3Cl)no2)n1	14	10*	13	-21	-8
CC(C)(C)c1ccc(OC(=O)CN2C(=O)C3C4CCC(C4)C3C2=O)cc1 (stereo unspecified)	-3	-1	4	16	1
COc1cccc(C(=O)NC(=S)Nc2ccc3oc(=O)ccc3c2)c1	37*	1	1	-8	-7
